The subject of the assay is Mycobacterium tuberculosis variant bovis BCG. As to the kind of experiment: Antimycobacterial activity against Mycobacterium bovis BCG Pasteur after 6 days by microdilution resazurin assay. It is filed as functional. As to conditions: 144 h. In outline: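 Microdilution resazurin assay with M. bovis BCG inoculum grown in Dubos medium with 10% ADC. Drugs (DMSO stocks of 50 mg/mL) are twofold serially diluted in 96-well plates, with DMSO and isoniazid controls, then incubated at 37 °C. Resazurin (0.01% w/v) is added and incubation continues 24 h. MIC95 is the amount giving >95% growth inhibition, in µg/mL. Duplicate runs in two independent experiments.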
Background: In broth dilution the organism is exposed to a series of concentrations in liquid medium.

Converted amounts (≈) assume the structure as drawn. Where only a bound is given, the exact number is not on record here.

On to `Cc1c2c(c3cc(/C=C/c4cccnc4)oc3c1C)CCC(C)(C)O2`, for which the MIC95 is 6.2 µg/mL (≈ 18.6 µM).

Molecule `Cc1c2c(c3cc(-c4ccc(-c5nn[nH]n5)nc4)oc3c1C)CCC(C)(C)O2` showed an MIC95 of 25 µg/mL (≈ 66.6 µM).

`Cc1c2c(c3cc(CCc4cccnc4)oc3c1C)CCC(C)(C)O2`: the MIC95 came out at 3.1 µg/mL (≈ 9.24 µM). The same measure for `NNC(=O)c1ccncc1` [ISONIAZID]: 0.4 µg/mL (≈ 2.92 µM). As to `CC(=O)OCc1cc2c3c(c(C)c(C)c2o1)OC(C)(C)CC3`, the MIC95 is more than 100 µg/mL. As to `Cc1c2c(c3cc(-c4cccnc4)oc3c1C)CCC(C)(C)O2`, the MIC95 is 3.1 µg/mL (≈ 10.1 µM). As to `CC1(C)C=Cc2c(ccc3oc(-c4ccncc4)cc23)O1`, the MIC95 worked out at 6.2 µg/mL (≈ 22.4 µM). For the molecule `Cc1c2c(c3cc(-c4ccncc4)oc3c1C)CCC(C)(C)O2`, the MIC95 was 3.1 µg/mL (≈ 10.1 µM). The same measure for `Cc1c2c(c3cc(Cc4cccnc4)oc3c1C)CCC(C)(C)O2`: 6.2 µg/mL (≈ 19.3 µM); for `Cc1c(-c2ccncc2)oc2ccc3c(c12)C=CC(C)(C)O3`: 6.2 µg/mL (≈ 21.3 µM); for `Cc1c2c(c3cc(-c4cccs4)oc3c1C)CCC(C)(C)O2`: more than 100 µg/mL.

Regarding `Cc1c2c(c3cc(-c4ccccn4)oc3c1C)CCC(C)(C)O2`, the MIC95 is more than 100 µg/mL.

`Cc1c2c(c3cc(-c4ccc(NCCCN(C)C)nc4)oc3c1C)CCC(C)(C)O2` showed an MIC95 of 6.2 µg/mL (≈ 15.2 µM).

As for `CC1(C)CCc2c(ccc3oc(-c4ccncc4)c(CCCO)c23)O1`, the MIC95 stood at 12.5 µg/mL (≈ 37 µM). With `COC(=N)c1ccc(-c2cc3c4c(c(C)c(C)c3o2)OC(C)(C)CC4)cn1`, the MIC95 was 6.2 µg/mL (≈ 17 µM).

As to `Cc1c2c(c3cc(Cc4cccs4)oc3c1C)CCC(C)(C)O2`, the MIC95 was more than 100 µg/mL.

Take `Cc1c2c(c3cc(-c4ccc[n+]([O-])c4)oc3c1C)CCC(C)(C)O2`: the MIC95 is 12.5 µg/mL (≈ 38.7 µM).

In the case of `Cc1c2c(c3cc(-c4ccc(Cl)nc4)oc3c1C)CCC(C)(C)O2`, the MIC95 was more than 100 µg/mL.

Molecule `Cc1c2c(c3cc(Cc4ccc(Cl)cc4)oc3c1C)CCC(C)(C)O2` registered an MIC95 of more than 100 µg/mL. On to `Cc1c2c(c3cc(-c4cnccn4)oc3c1C)CCC(C)(C)O2`, for which the MIC95 worked out at 25 µg/mL (≈ 81.1 µM).

As to `CC1(C)CCc2c(ccc3oc(-c4cccnc4)c(CCCO)c23)O1`, the MIC95 turned out to be 6.2 µg/mL (≈ 18.4 µM). Regarding `Cc1c2c(c3cc(CCC(=O)N4CCOCC4)oc3c1C)CCC(C)(C)O2`, the MIC95 is more than 100 µg/mL.

The values above are taken from ChEMBL document CHEMBL1158394, “Diversity-oriented synthesis of furo[3,2-f]chromanes with antimycobacterial activity” (Eur J Med Chem, 2009).
